Data set [1] is described as follows: Biosurfactant activity assessed as diameter of clear zone at 10 mg/ml by oil displacement assay. The class given is functional. The method in brief: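 Oil displacement assay as an indirect measure of surface activity: sample tested at 10 mg/mL and the clear-zone diameter measured. SDS and pluronic F-68 were run at the same concentration for reference.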
A further data set deals with MCF7. As to the kind of experiment: Cytotoxicity against human MCF7 cells incubated for 72 hrs by MTT assay. Type of data set: functional, cell-based. As to conditions: MCF7, 72 h.
The nature of data set [2]: Biosurfactant activity assessed as reduction in surface tension of aqueous solution at 10 to 1200 ug/ml by ring method. The class given is functional. The gist of the method:
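Surface tension of aqueous solutions (10−1200 μg/mL) measured by the ring method on a Du Noüy tensiometer with a platinum ring at 25 °C, in triplicate. The instrument was calibrated against pure H2O before each set. CMC was taken from the breakpoint of the surface tension versus log bulk concentration curve.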

The nature of data set [3]: Biosurfactant activity assessed as Critical micelle concentration of compound. The class given is physicochemical.
The subject of a further data set is Amphibalanus amphitrite. Description: Antifouling activity against Amphibalanus amphitrite at 0.88 ug/ml. Type of data set: functional, organism-based.

Calls of active or inactive are those of the source. The calls are words filed in the database; no cut-off is given here. Bounds are passed on as bounds.

The IC50 is the midpoint of a concentration-inhibition curve.

As for `CCCCCCCCCCCCOS(=O)(=O)[O-].[Na+]`, the Activity in data set [1] amounted to 84 mm. With `CCCCCCCCC(Cl)CCCC/C=C/CCC(=O)N(C)[C@H](CO)COC` (stereo not given in full), the IC50 with MCF7 was over 10 µg/mL.

In the case of `CCCCCCCCCCCCCCC/C=C(\C)C(=O)N[C@@H](CO)COC`, the outcome (in data set [2]; with Amphibalanus amphitrite) was Active. Also, the CMC in data set [3] is reported as 0.78 mM. As to `COC[C@@H](CO)N(C)C(=O)CC/C=C/CCCC[C@H](Cl)CCCCCCCCCl`, the result in data set [2] was Active. Also, the CMC in data set [3] was determined as 0.34 mM. On to `COC[C@@H](COC(C)=O)N(C)C(=O)CC/C=C/CCCCC(Cl)CCCCCCCC(Cl)Cl` (stereo not given in full), for which, in the data set on MCF7, the IC50 was over 10 µg/mL. With `COC[C@@H](COC(C)=O)N(C)C(=O)CC/C=C/CCCC[C@H](Cl)CCCCCCCCCl`, in data set [1], the Activity was found to be 90 mm. Further, in the data set with MCF7, the IC50 is over 10 µg/mL.

The values above are taken from ChEMBL document CHEMBL4619761, “Biosurfactants from Marine Cyanobacteria Collected in Sabah, Malaysia” (J Nat Prod, 2020).
